# Screening data from PubChem BioAssay.
# aSyn UTR inh: 5' untranslated region of α-synuclein, MLPCN primary screen. alpha-synuclein 5'UTR reporter, inhibitor activity. inhibition, % (tested at 7.5 µM). hit rate 0.82% among 300,000. AID 1813; in the data active means inhibition above about 60%; inconclusive means no clear call, values can overlap the other calls;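 further: H4 neuroglioblastoma cells stably carrying SNCA 5'UTR luciferase fusion; 0% = DMSO wells and 100% = positive control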
# FN deposit inh: fibronectin deposition inhibition | AH1F fibroblasts, Alexa488-fibronectin deposition fluorescence, overnight | inhibition, % at 12.6 µM | hit rate 0.086% among 350,000 | AID 743247;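 active means mean inhibition across replicates of 30% or more, regardless of how many single replicates reach that level; inconclusive means mean under 30% yet at least half of replicates reach 30%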;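 further: positive control wells lacked labelled fibronectin entirely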
#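 Material: AH1F fibroblast monolayer depositing Alexa488-labelled fibronectin into matrix | Input: 10000 AH1F cells/well | Medium: DMEM plus 2% serum, read in PBS | Reagent: Alexa488-fibronectin, 24 nM final in well | Compound dosing: One dose per compound, pinned | Schedule: 1 h adhesion, overnight exposure | Measured by: Fluorescence at 485 nm excitation, 525 nm emission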
# LMP1 NFkB inh: Epstein-Barr LMP1 NF-kappaB reporter inhibition; LMP1-induced NF-kappaB luciferase reporter cells, luminescence; inhibition, % at 12.5 µM; hit rate 0.69% among 350,000; AID 504558; in the data active means inhibition above about 41%; inconclusive means no clear call, values can overlap the other calls;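 further: 0% = neutral control wells and 100% = reference inhibitor control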
# Shn3 3UTR inh: inhibitors of Schnurri-3 3'UTR reporter in osteoblasts; hit rate 0.52% among 360,000; AID 588674; Clone20 osteoblast Shn3 3'UTR firefly luciferase, 24 h; inhibition, % at 12.5 µM;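 active means mean inhibition of at least 75% with every replicate also reaching 75%; inconclusive means mean inhibition at least 75% but some replicate below; inactive means mean inhibition below 75%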;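 further: 0% = median of neutral control wells and 100% = pilot-screen positive control compound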
# EWS-Fli block: inhibitors of EWS/Fli oncoprotein transcriptional activity; A673 NR0B1-luciferase reporter, viability-normalised; inhibition, % at 12.6 µM; hit rate 0.67% among 350,000;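 active means mean inhibition of at least 50% after viability correction, with every replicate also passing that limit; inconclusive means mean reaches 50% but only one of two replicates passes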;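 further: firefly luciferase signal divided by Alamar Blue viability fluorescence both relative to DMSO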
# PAX8 reporter: lowers PAX8-driven luciferase in RMG-I cells. inhibition, % at 12.6 µM. RMG-I TPO-luciferase reporter, SteadyGlo, 24 h. hit rate 1.2% among 360,000;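 active means mean replicate inhibition at least 60% with every replicate also reaching 60%; inconclusive means only one of the two criteria is met; inactive means mean below 60% and not all replicates reaching 60%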;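 further: luciferase light reporting Pax8 driven TPO promoter activity; plate controls were median of neutral control wells for no effect and mitoxantrone controls for full effect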
# * = called active by the depositor; ? = inconclusive; · = no result given. Only some compounds are listed: those with a hit (about 2.1% of all), similar ones and a draw of the others.
SMILES,aSyn UTR inh,FN deposit inh,LMP1 NFkB inh,Shn3 3UTR inh,EWS-Fli block,PAX8 reporter
C[C@@H]1CN([C@H](C)CO)C(=O)c2cc(NS(=O)(=O)c3ccc(Cl)cc3)ccc2O[C@@H](C)CCCCO[C@@H]1CN(C)S(=O)(=O)c1cccs1,·,-12,·,·,0,13
CCCCNC(=S)Nc1ccc(Cl)cc1,-59,·,4,27,78*,-29
O=C(C[C@H]1CC[C@@H]2[C@H](COC[C@H](O)CN2Cc2cc(F)cc(F)c2)O1)NC1CCC1,·,-14,·,·,-19,0
CCN(Cc1ccncc1)C(=O)c1ccc2c(c1)S(=O)(=O)c1ccccc1C2=O,-2,39*,0,8,11,-18
CCOC(=O)c1[nH]cnc1N=Nc1c(O)ccc2ccccc12,91*,-2,47*,80,·,23
CCCNC(=O)C[C@@H]1CC[C@H]2[C@@H](COc3ccc(NC(=O)NC(C)C)cc3C(=O)N2C)O1,·,-8,·,·,5,-12
C#CCN(C[C@@H]1[C@@H](OC(=O)NC2CC2)[C@@H](OC(=O)NC2CC2)CN(C(=O)OC(C)C)N1C(=O)OC(C)C)S(=O)(=O)c1ccc(C)cc1,·,-5,-23,-9,0,-8
Cc1ccc(NC(=O)/C=C/c2ccc([N+](=O)[O-])s2)cc1,-212,-12,-170,16,·,39
COc1cccc(S(=O)(=O)N2CCCCN3[C@H](CO)[C@H](c4ccc(C#CC(C)C)cc4)[C@@H]3C2)c1,·,·,·,·,4,71*
CCN1CCN(c2c(Cl)cccc2NC(=O)c2ccc([N+](=O)[O-])o2)CC1,79*,11,-14,13,·,7
COc1ccc(C(=O)Oc2c(CN3CCOCC3)cc(Cl)c3cccnc23)cc1OC,31,-3,·,·,-1,8
COc1ccc(-c2cc3nc(-c4ccccc4)cc(N4CCCC(O)C4)n3n2)cc1 (stereo unspecified),-22,-24,62*,5,11,10
CCC(=O)OC1c2ccccc2C(=O)N1Cc1ccccc1 (stereo unspecified),0,4,87*,-10,10,2
COc1ccccc1C#Cc1ccc2c(c1)O[C@H](CN(C)Cc1cncnc1)[C@H](C)CN([C@H](C)CO)S2(=O)=O,·,·,·,·,13,41
C[C@@H]1CN([C@@H](C)CO)C(=O)Cc2cc(NC(=O)Nc3ccccc3)ccc2O[C@@H]1CN(C)C(=O)Nc1cccc2ccccc12,·,·,·,·,7,·
c1ccc2c(c1)CC(N1CCCCC1)c1ccccc1S2 (stereo unspecified),90*,1,-22,-20,3,5
Cc1c(C(=O)NC(=S)Nc2ccccc2N2CCCC2)cccc1[N+](=O)[O-],-28,·,4,15,77*,14
O=S(=O)(c1ccc(Cl)cc1)n1ccc2cccnc21,-1,11,-5,98*,·,10
Cc1cc(N2CCCC2=O)cc(C)c1S(=O)(=O)Nc1c(C)nn(C)c1C,-9,-7,49*,14,4,13
Cn1nccc1C(=O)N/N=C/c1c(O)ccc2ccccc12,92*,13,76*,94*,-9,51
FC(F)(F)c1cnc(NNC(=S)Nc2ccccc2Cl)c(Cl)c1,-13,7,-1,24,·,74*
C[C@@H]1CN([C@@H](C)CO)C(=O)c2cc(NS(=O)(=O)c3ccc(Cl)cc3)ccc2O[C@@H](C)CCCCO[C@@H]1CN(C)Cc1ccc(C(F)(F)F)cc1,·,-3,·,·,9,-16
C[n+]1c2n(c3ccccc31)N=C(c1ccc(Cl)cc1)CS2,-29,7,-1,15,·,29
Cc1ccc(S(=O)(=O)Nc2ccc3c(c2)C(=O)N([C@H](C)CO)C[C@H](C)[C@H](CN(C)Cc2ccc(C(=O)O)cc2)OCCCC[C@@H](C)O3)cc1,·,-5,·,·,-33,-15
CCOc1ccc(-c2ccc(SCC(=O)Nc3nnc(CC)s3)nn2)cc1,·,7,2,-29,-14,-66
SMILES,aSyn UTR inh,FN deposit inh,LMP1 NFkB inh,Shn3 3UTR inh,EWS-Fli block,PAX8 reporter
O=C(C[C@@H]1C[C@H]2c3cc(NC(=O)C4CCC4)ccc3O[C@H]2[C@@H](CO)O1)NCc1ccc(Cl)cc1,·,·,·,·,0,-3
O=S1(=O)c2ccc(Br)cc2N2CCC[C@H]2CN1Cc1ccccc1,·,8,-3,21,48,11
CN(C)C(=O)c1cccc(-c2ccc([C@@H]3[C@@H](C#N)N(C(=O)C4CCCC4)[C@H]3CO)cc2)c1,·,6,·,·,-5,-37
COCC(=O)N(C)C[C@@H]1Oc2cc(C#CCC3CCCC3)ccc2S(=O)(=O)N([C@H](C)CO)C[C@H]1C,·,·,·,·,-6,-23
C/C(=N\NC(=O)c1cc(-c2cccnc2)nc2ccccc12)c1ccc(O)cc1O,105*,·,-15,85,·,·
COc1ccc(-c2ccc3c(c2)[C@@H]2[C@@H](CCN2S(=O)(=O)c2ccccc2F)[C@@H](CO)N3)cc1,·,7,·,·,5,28
O=C(NCC[C@@H]1CC[C@H](NS(=O)(=O)c2ccc(Cl)cc2)[C@H](CO)O1)Nc1ccc(F)cc1,·,-3,·,·,-10,-37
COc1cc(OC)cc(C(=O)NC(=S)NNC(=O)c2cnccn2)c1,73*,2,35,78,9,31
O=C1c2ccccc2C(=O)c2[nH]c(=O)[nH]c21,93*,-11,89*,71,4,91*
COc1ccc2c3c(n(C)c2c1)[C@H](CO)NCC31CCN(Cc2cc(-c3ccccc3)on2)CC1,·,-6,·,·,-6,82*
Cc1cc(-c2ccccc2)n(-c2cc(N/N=C/c3ccccc3O)ncn2)n1,·,-2,21,89*,·,71*
C[C@H](NC(=O)C[C@@H]1CC[C@H](NC(=O)C2CCOCC2)[C@H](CO)O1)c1ccccc1,·,1,·,·,-9,0
O=S(=O)(c1cccc(F)c1)N1CC[C@@H]2[C@@H](CO)Nc3ccc(-c4cccc(F)c4)cc3[C@@H]21,·,9,·,·,47,27
Cc1noc(C)c1S(=O)(=O)Nc1cccc2c1O[C@@H](CN(C)C(=O)NC1CCCCC1)[C@@H](C)CN([C@@H](C)CO)C2=O,·,-4,·,·,-2,·
C[C@H]1CCCCO[C@@H](CN(C)S(=O)(=O)c2ccc(Cl)cc2)[C@@H](C)CN([C@@H](C)CO)C(=O)c2cc(NS(=O)(=O)c3ccc(F)cc3)ccc2O1,·,-1,·,·,7,63*
O=C(Cc1ccc(-c2ccccc2)cc1)NCc1ccccc1,104*,-23,3,-5,·,56
CC(=O)NCCNC(=O)C1(C)Cc2c(-c3ccccc3)ccnc2O1 (stereo unspecified),·,13,·,-4,-2,2
Cc1ccc(S(=O)(=O)Nc2ccc3c(c2)C(=O)N([C@H](C)CO)C[C@@H](C)[C@@H](CN(C)Cc2ccc(Cl)c(Cl)c2)OCCCC[C@H](C)O3)cc1,·,2,·,·,3,55
O=C(O)c1ccc(NC2=C/C(=N/S(=O)(=O)c3ccccc3)c3ccccc3C2=O)cc1,·,·,-12,?,27,80*
NC(=O)c1cccc(-c2noc(-c3ccccc3F)n2)c1,·,-8,11,1,87*,-1
CCN(CC)c1ccc(C(=C2C=CC(=[N+](CC)CC)C=C2)c2ccccc2)cc1,·,38*,95*,97*,40,113*
CCCNC(=O)N1CC2(CN(S(=O)(=O)CC)C2)c2c(n(C)c3cc(OC)ccc23)[C@H]1CO,·,·,·,·,5,-10
